Test results taken from ChEMBL document CHEMBL1208669, “Synthesis of 2-(pyrimidin-2-yl)-1-phenyl-2,3,4,9-tetrahydro-1H-beta-carbolines as antileishmanial agents” (Eur J Med Chem, 2010).
Values after ≈ are worked out from the molar mass of the structure shown. Active and inactive are the calls of the source. The rule behind the calls is not given here.

How the values were obtained:
[1] = system: Leishmania donovani; assay: Antileishmanial activity against promastigotes of Leishmania donovani MHOM/IN/80/Dd8 after 72 hrs by luciferase reporter gene assay relative to control; assay type: functional
Outline: (§1)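 Dd8 promastigotes transfected with firefly luciferase were kept in medium 199 + 10% FCS with antibiotics under G418. Late-log cells were incubated 72 h with serial drug dilutions, with parallel DMSO dilutions as controls. An aliquot was mixed 1:1 with Steady Glo and luminescence read as RLU. % inhibition = (N − n) × 100/N versus untreated control RLU; tested as serial dilutions or single concentration.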

[2] = system: Leishmania donovani; assay: Antileishmanial activity against amastigote of Leishmania donovani MHOM/IN/80/Dd8 infected in mouse J774A1 cells after 72 hrs by luciferase reporter gene assay; assay type: functional, organism-based; conditions: MHOM/IN/80/Dd8, J774.A1, 72 h
Outline: (§2)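 J774A.1 macrophages were seeded at 1.5 × 10⁴ cells/well in RPMI-1640 + 10% FCS, 37 °C, CO₂, for 24 h. They were then infected with stationary-phase luciferase-transfected Dd8 promastigotes (2.25 × 10⁵/well), which transform to amastigotes. Compounds (0.25–10 range) were added in fresh medium for 72 h. Medium was removed, PBS and Steady Glo added, and luminescence read. Inhibition vs untreated controls; IC50 by logit regression.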

[3] = Cytotoxicity against mouse J774A1 cells after 72 hrs by MTT assay; assay type: cell-based, J774.A1
Outline: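 J774A.1 cells were grown in RPMI + 10% FCS with gentamycin. Exponential cells (1 × 10⁴/well) were exposed to a range of drug concentrations (DMSO stocks diluted in complete medium) for 72 h at 37 °C in humidified CO₂/air. MTT was added, formazan dissolved in DMSO after 15 min shaking, and absorbance read at 544 nm. CC50 is the 50% viability reduction versus medium-only cells.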

[4] = (§3) Selectivity index, ratio of CC50 for mouse J774A1 cells to IC50 for amastigote of Leishmania donovani MHOM/IN/80/Dd8; assay type: functional, J774.A1
Outline: (§4)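 Ratio of CC50 (J774A.1 MTT, 72 h) to IC50 against intracellular amastigotes in J774A.1 macrophages (luciferase read-out, 72 h).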

[5] = system: DU-145; assay: Cytotoxicity against human DU145 cells up to 50 ug/ml by MTT assay; assay type: functional, cell-based
[6] = system: MCF7; assay: Cytotoxicity against human MCF7 cells up to 50 ug/ml by MTT assay; assay type: functional, cell-based
[7] = system: KB; assay: Cytotoxicity against human KB cells up to 50 ug/ml by MTT assay; assay type: functional, cell-based
[8] = system: C-33-A; assay: Cytotoxicity against human C33A cells up to 50 ug/ml by MTT assay; assay type: functional, cell-based
[9] = system: Vero; assay: Cytotoxicity against african green monkey Vero cells up to 50 ug/ml by MTT assay; assay type: cell-based; conditions: chlorocebus sabaeus
[10] = system: DU-145; assay: Cytotoxicity against human DU145 cells by MTT assay; assay type: functional, cell-based
[11] = system: MCF7; assay: Cytotoxicity against human MCF7 cells by MTT assay; assay type: functional, cell-based
[12] = system: KB; assay: Cytotoxicity against human KB cells by MTT assay; assay type: functional, cell-based
[13] = system: C-33-A; assay: Cytotoxicity against human C33A cells by MTT assay; assay type: functional, cell-based
[14] = system: Vero; assay: Cytotoxicity against african green monkey Vero cells by MTT assay; assay type: cell-based; conditions: chlorocebus sabaeus
[15] = system: Leishmania donovani; assay: Antileishmanial activity against amastigote of Leishmania donovani MHOM/IN/80/Dd8 infected in mouse J774A1 cells at 0.25 to 10 ug/ml after 72 hrs by luciferase reporter gene assay; assay type: functional, organism-based; conditions: j774.a1; outline: as §2
[16] = system: Leishmania donovani; assay: Antileishmanial activity against Leishmania donovani; assay type: functional, organism-based
[17] = system: J774.A1; assay: as §3; assay type: functional; outline: as §4
[18] = system: Leishmania donovani; assay: Antileishmanial activity against promastigotes of Leishmania donovani MHOM/IN/80/Dd8 at 500 ug/ml after 72 hrs by luciferase reporter gene assay relative to control; assay type: functional, organism-based; outline: as §1

| Molecule | inhibition (INH) [1] [%] | IC50 ([2]; read-out: IC50) [µg/mL] | CC50 at 72 h ([3]; read-out: CC50) [µg/mL] | Ratio CC50/IC50 [4] | Activity [5] | Activity [6] | Activity [7] | Activity [8] | Activity [9] | IC50 [10] [µg/mL] | IC50 [11] [µg/mL] | IC50 [12] [µg/mL] | IC50 [13] [µg/mL] | IC50 [14] [µg/mL] | IC50 [15] | IC50 [2] [µg/mL] | CC50 at 72 h [3] [µg/mL] | IC50 [16] [µg/mL] | Ratio CC50/IC50 [17] | inhibition [18] [%] |
| --- | --- | --- | --- | --- | --- | --- | --- | --- | --- | --- | --- | --- | --- | --- | --- | --- | --- | --- | --- | --- |
| Clc1cc(Cl)nc(NCCc2c[nH]c3ccccc23)n1 | 99.78 | 7.34 (≈ 23.9 µM) | 20.6 (≈ 67 µM) | 2.8 | inactive | inactive | inactive | inactive | Non-toxic | – | – | – | – | – | – | – | – | – | – | – |
| c1ccc2c(CCNc3nc(N4CCOCC4)cc(N4CCOCC4)n3)c[nH]c2c1 | 99.72 | 3.05 (≈ 7.47 µM) | 19.4 (≈ 47.4 µM) | 6.34 | – | – | – | – | Non-toxic | – | – | – | – | – | – | – | – | – | – | – |
| CN1CCN(c2cc(N3CCN(C)CC3)nc(NCCc3c[nH]c4ccccc34)n2)CC1 | 100 | 1.74 (≈ 4 µM) | 18.4 (≈ 42.3 µM) | 10.55 | – | – | – | – | – | 21.3 (≈ 49 µM) | 35.2 (≈ 81 µM) | 33.4 (≈ 76.9 µM) | 26 (≈ 59.8 µM) | 29.7 (≈ 68.3 µM) | – | – | – | – | – | – |
| COc1cc(C2c3[nH]c4ccccc4c3CCN2c2nc(Cl)cc(Cl)n2)cc(OC)c1OC (racemic) | 81.68 | 3.81 (≈ 7.85 µM) | – | – | inactive | inactive | inactive | inactive | Non-toxic | – | – | – | – | – | – | – | – | – | – | – |
| COc1ccc(C2c3[nH]c4ccccc4c3CCN2c2nc(Cl)cc(Cl)n2)cc1OC (racemic) | 93.06 | 1.93 (≈ 4.24 µM) | 29.8 (≈ 65.4 µM) | 15.43 | inactive | inactive | inactive | inactive | Non-toxic | – | – | – | – | – | – | – | – | – | – | – |
| COc1ccc(C2c3[nH]c4ccccc4c3CCN2c2nc(Cl)cc(Cl)n2)cc1 (racemic) | 81.68 | 3.57 (≈ 8.39 µM) | – | – | – | – | – | – | – | 10.1 (≈ 23.7 µM) | 5.2 (≈ 12.2 µM) | 4.5 (≈ 10.6 µM) | 4.2 (≈ 9.87 µM) | 9.8 (≈ 23 µM) | – | – | – | – | – | – |
| COc1ccccc1C1c2[nH]c3ccccc3c2CCN1c1nc(Cl)cc(Cl)n1 (racemic) | 38.79 | – | – | – | inactive | inactive | inactive | inactive | Non-toxic | – | – | – | – | – | Not Active | – | – | – | – | – |
| COc1cccc(C2c3[nH]c4ccccc4c3CCN2c2nc(Cl)cc(Cl)n2)c1 (racemic) | 44.33 | – | – | – | inactive | inactive | inactive | inactive | Non-toxic | – | – | – | – | – | Not Active | – | – | – | – | – |
| Clc1cc(Cl)nc(N2CCc3c([nH]c4ccccc34)C2c2cccc(Br)c2)n1 (racemic) | 79.65 | 7.79 (≈ 16.4 µM) | 14 (≈ 29.6 µM) | 1.81 | – | – | – | – | – | 15.8 (≈ 33.3 µM) | 23.4 (≈ 49.3 µM) | 15.6 (≈ 32.9 µM) | 21.7 (≈ 45.8 µM) | 24.3 (≈ 51.2 µM) | – | – | – | – | – | – |
| Clc1cc(Cl)nc(N2CCc3c([nH]c4ccccc34)C2c2ccc3c(c2)OCO3)n1 (racemic) | 33.57 | – | – | – | – | – | – | – | – | 8.9 (≈ 20.3 µM) | 4.3 (≈ 9.79 µM) | 3.9 (≈ 8.88 µM) | 3.3 (≈ 7.51 µM) | 8.2 (≈ 18.7 µM) | Not Active | – | – | – | – | – |
| Clc1cc(Cl)nc(N2CCc3c([nH]c4ccccc34)C2c2ccc(OCc3ccccc3)cc2)n1 (racemic) | 36.85 | – | – | – | inactive | inactive | inactive | inactive | Non-toxic | – | – | – | – | – | Not Active | – | – | – | – | – |
| CCc1ccc(C2c3[nH]c4ccccc4c3CCN2c2nc(Cl)cc(Cl)n2)cc1 (racemic) | 60.24 | – | – | 6.87 | – | – | – | – | – | 23 (≈ 54.3 µM) | 32.4 (≈ 76.5 µM) | 22.8 (≈ 53.9 µM) | 19.8 (≈ 46.8 µM) | 37.8 (≈ 89.3 µM) | – | 4.46 (≈ 10.5 µM) | 30.7 (≈ 72.4 µM) | – | – | – |
| Cc1ccc(C2c3[nH]c4ccccc4c3CCN2c2nc(Cl)cc(Cl)n2)cc1 (racemic) | 84.15 | – | – | 4.09 | – | – | – | – | – | 20.2 (≈ 49.4 µM) | 28 (≈ 68.4 µM) | 21.6 (≈ 52.8 µM) | 24.9 (≈ 60.8 µM) | 33.7 (≈ 82.3 µM) | – | 6 (≈ 14.7 µM) | 24.6 (≈ 60.1 µM) | – | – | – |
| COc1cc(OC)cc(C2c3[nH]c4ccccc4c3CCN2c2nc(Cl)cc(Cl)n2)c1 (racemic) | 90.57 | – | – | – | inactive | inactive | inactive | inactive | Non-toxic | – | – | – | – | – | Not Active | – | – | – | – | – |
| COc1ccc(C2c3[nH]c4ccccc4c3CCN2c2nc(Cl)cc(Cl)n2)c(OC)c1 (racemic) | 54.14 | – | – | – | inactive | inactive | inactive | inactive | Non-toxic | – | – | – | – | – | Not Active | – | – | – | – | – |
| COc1ccc(OC)c(C2c3[nH]c4ccccc4c3CCN2c2nc(Cl)cc(Cl)n2)c1 (racemic) | 85.34 | – | – | – | inactive | inactive | inactive | inactive | Non-toxic | – | – | – | – | – | Not Active | – | – | – | – | – |
| CN1CCN(c2cc(N3CCN(C)CC3)nc(N3CCc4c([nH]c5ccccc45)C3c3ccc4c(c3)OCO4)n2)CC1 (racemic) | 99.96 | 0.49 (≈ 0.865 µM) | 2.8 (≈ 4.94 µM) | 5.71 | – | – | – | – | – | 1.5 (≈ 2.65 µM) | 1.2 (≈ 2.12 µM) | 2 (≈ 3.53 µM) | 1.1 (≈ 1.94 µM) | 2.6 (≈ 4.59 µM) | – | – | – | – | – | – |
| CCN1CCN(c2cc(N3CCN(CC)CC3)nc(N3CCc4c([nH]c5ccccc45)C3c3ccc4c(c3)OCO4)n2)CC1 (racemic) | 99.94 | 0.48 (≈ 0.807 µM) | 2.5 (≈ 4.2 µM) | 5.2 | – | – | – | – | – | 6.2 (≈ 10.4 µM) | 3.6 (≈ 6.05 µM) | 4.5 (≈ 7.57 µM) | 4.1 (≈ 6.89 µM) | 5.9 (≈ 9.92 µM) | – | – | – | – | – | – |
| COc1ccc(C2c3[nH]c4ccccc4c3CCN2c2nc(N3CCOCC3)cc(N3CCOCC3)n2)cc1 (racemic) | 97.25 | 4.48 (≈ 8.51 µM) | 67.7 (≈ 128 µM) | 15.1 | – | – | – | – | – | 4.5 (≈ 8.54 µM) | 3.9 (≈ 7.41 µM) | 5.1 (≈ 9.68 µM) | 2.5 (≈ 4.75 µM) | 7.8 (≈ 14.8 µM) | – | – | – | – | – | – |
| COc1ccc(C2c3[nH]c4ccccc4c3CCN2c2nc(N3CCOCC3)cc(N3CCOCC3)n2)cc1OC (racemic) | 85.31 | – | – | – | inactive | inactive | inactive | inactive | Non-toxic | – | – | – | – | – | Not Active | – | – | – | – | – |
| C=CC1CN2CCc3c([nH]c4ccccc34)[C@@H]2C[C@@H]1[C@@H](C(=O)OC)[C@H]1NCCc2c1[nH]c1ccccc21 (stereo partly specified) [BUCHTIENINE] | – | – | – | – | – | – | – | – | – | – | – | – | – | – | – | – | – | > 0.3 | – | – |
| N=C(N)c1ccc(OCCCCCOc2ccc(C(=N)N)cc2)cc1 [PENTAMIDINE] | 100 | – | 25.1 (≈ 73.9 µM) | – | – | – | – | – | – | – | – | – | – | – | – | – | – | – | – | – |
| sodiumstilbogluconate | – | – | – | – | – | – | – | – | – | – | – | – | – | – | – | – | – | – | 6.38 | 40 |
